From ChEMBL document CHEMBL1811897, “Nicotinic acetylcholine receptor efficacy and pharmacological properties of 3-(substituted phenyl)-2β-substituted tropanes” (J Med Chem, 2010) come the findings set out here.

Structures are written as SMILES. Active and inactive are the calls of the source.

For one test, the target named is T1, Neuronal acetylcholine receptor; alpha4/beta2 (Homo sapiens, UniProt P17787+P43681). Nature of the test: Antagonist activity against human alpha4beta2 nAChR in SHEP1 cells assessed as inhibition of carbamylcholine induced 86Rb+ efflux. Format: functional, cell-based.
T1 sequence (P17787 whole entry): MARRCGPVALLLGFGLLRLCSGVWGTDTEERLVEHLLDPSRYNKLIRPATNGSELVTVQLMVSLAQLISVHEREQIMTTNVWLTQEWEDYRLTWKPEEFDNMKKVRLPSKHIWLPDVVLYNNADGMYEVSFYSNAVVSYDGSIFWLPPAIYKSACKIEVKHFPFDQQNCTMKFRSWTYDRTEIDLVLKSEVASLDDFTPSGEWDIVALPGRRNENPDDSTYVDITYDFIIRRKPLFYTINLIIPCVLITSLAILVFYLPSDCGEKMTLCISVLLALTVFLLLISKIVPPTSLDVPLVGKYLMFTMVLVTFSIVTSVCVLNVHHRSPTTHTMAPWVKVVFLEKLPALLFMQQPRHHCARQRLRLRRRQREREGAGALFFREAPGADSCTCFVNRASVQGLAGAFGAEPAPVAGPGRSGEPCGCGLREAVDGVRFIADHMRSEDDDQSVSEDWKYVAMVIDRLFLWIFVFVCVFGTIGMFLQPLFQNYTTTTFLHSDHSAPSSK
T1 sequence (P43681 whole entry): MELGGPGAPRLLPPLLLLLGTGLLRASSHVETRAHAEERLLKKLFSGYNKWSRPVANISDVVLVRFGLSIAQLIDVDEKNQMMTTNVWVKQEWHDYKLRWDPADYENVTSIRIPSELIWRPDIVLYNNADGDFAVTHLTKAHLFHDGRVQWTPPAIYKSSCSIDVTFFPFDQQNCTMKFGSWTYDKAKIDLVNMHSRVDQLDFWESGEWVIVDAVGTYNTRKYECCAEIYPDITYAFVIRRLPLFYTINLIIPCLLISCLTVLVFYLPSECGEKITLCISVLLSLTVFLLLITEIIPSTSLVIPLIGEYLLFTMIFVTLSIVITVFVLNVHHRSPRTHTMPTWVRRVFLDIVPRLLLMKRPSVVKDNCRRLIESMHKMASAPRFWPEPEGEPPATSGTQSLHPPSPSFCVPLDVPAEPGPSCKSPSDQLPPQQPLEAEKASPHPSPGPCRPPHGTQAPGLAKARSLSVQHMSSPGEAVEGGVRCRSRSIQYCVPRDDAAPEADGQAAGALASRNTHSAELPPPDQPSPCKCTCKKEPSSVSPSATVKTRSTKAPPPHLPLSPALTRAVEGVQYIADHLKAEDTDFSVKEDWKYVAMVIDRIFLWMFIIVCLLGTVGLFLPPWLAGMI
Conditions: not given
In a few lines:
(§1)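 86Rb+ efflux was evoked by carbamylcholine at its EC80–EC90 concentration, with test ligand present. Cells were TE671/RD (α1*), SH-SY5Y (α3β4*) or transfected SH-EP1 (α4β2 or α4β4). For weak antagonists the minimum was fixed at 0%.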
Turning to `Cc1cc2nc([C@H]3[C@@H](c4ccc(Cl)cc4)C[C@@H]4CC[C@H]3N4C)[nH]c2cc1C`, the IC50 worked out at 1.8 µM.
Still for that read-out and setting: as for `COC(=O)[C@H]1[C@@H](c2ccc(Cl)c(C)c2)C[C@@H]2CC[C@H]1N2`, the figure is 16 µM.

For the next test, the species on record is Homo sapiens. Put plainly: Selectivity ratio for human DAT over human NET.
Conditions: not given
With `Cc1cc2nc([C@H]3[C@@H](c4ccc(Cl)cc4)C[C@@H]4CC[C@H]3N4C)[nH]c2cc1C`, the Ratio IC50 was 2.

The next test concerns Mus musculus. Put plainly: Inhibition of nicotine-induced hypolocomotion in ICR mouse assessed as number of photocell interruption dministered subcutaneously 15 mins prior to nicotine challenge and measured after 5 mins of […] nicotine challenge. More on the design: dose 1.5 mg/kg, route subcutaneous.
Conditions: not given
Format: functional, organism-based.
Turning to `Cc1cc2nc([C@H]3[C@@H](c4ccc(Cl)cc4)C[C@@H]4CC[C@H]3N4C)[nH]c2cc1C`, the IC50 was more than 20 mg/kg.
For `COC(=O)[C@H]1[C@@H](c2ccc(Cl)c(C)c2)C[C@@H]2CC[C@H]1N2`, the IC50 stood at 0.41 mg/kg.

A further test deals with T2, Neuronal acetylcholine receptor; alpha4/beta4 (Homo sapiens, UniProt P30926+P43681). Nature of the test: Agonist activity against human alpha4beta4 nAChR in SHEP1 cells assessed as 86Rb+ efflux at 5 nM to 100 uM. Format: functional, cell-based.
T2 sequence (P30926 whole entry): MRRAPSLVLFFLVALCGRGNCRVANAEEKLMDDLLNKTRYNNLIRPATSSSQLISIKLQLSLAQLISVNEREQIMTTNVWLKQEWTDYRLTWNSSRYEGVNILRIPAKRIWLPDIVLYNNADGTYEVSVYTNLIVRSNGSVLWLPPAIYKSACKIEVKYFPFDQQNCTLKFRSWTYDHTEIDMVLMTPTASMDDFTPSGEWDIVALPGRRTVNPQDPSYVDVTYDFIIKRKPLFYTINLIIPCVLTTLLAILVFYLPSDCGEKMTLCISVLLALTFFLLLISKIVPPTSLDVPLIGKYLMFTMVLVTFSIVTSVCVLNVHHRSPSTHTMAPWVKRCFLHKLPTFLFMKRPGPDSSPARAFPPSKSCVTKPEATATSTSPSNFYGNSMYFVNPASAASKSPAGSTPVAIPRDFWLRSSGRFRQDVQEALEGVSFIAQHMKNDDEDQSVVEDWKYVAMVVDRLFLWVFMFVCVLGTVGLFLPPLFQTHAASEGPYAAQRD
T2 sequence (P43681 whole entry): as the sequence (P43681 whole entry) above
Conditions: not given
In a few lines: (§2)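 Test ligands were applied alone at ~5 nM to 100 μM in 86Rb+ efflux assays. Cells were TE671/RD (endogenous muscle-type α1*), SH-SY5Y (endogenous α3β4*) or transfected SH-EP1 (human α4β2 or α4β4). Non-specific efflux was subtracted. Intrinsic activity was normalized to specific efflux, defined as efflux with fully efficacious carbamylcholine minus efflux with buffer alone.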
With `Cc1cc2nc([C@H]3[C@@H](c4ccc(Cl)cc4)C[C@@H]4CC[C@H]3N4C)[nH]c2cc1C`, the result was inactive.
The same measure, in the same setting: for `COC(=O)[C@H]1[C@@H](c2ccc(Cl)c(C)c2)C[C@@H]2CC[C@H]1N2` the value was “inactive”.

For another test, the target named is Sodium-dependent noradrenaline transporter (Homo sapiens, UniProt P23975). Nature of the test: Inhibition of human NET expressed in HEK293 cells assessed as inhibition of [3H]NE reuptake after 10 mins by scintillation counting. Format: cell-based.
Chain of Sodium-dependent noradrenaline transporter (P23975 whole entry): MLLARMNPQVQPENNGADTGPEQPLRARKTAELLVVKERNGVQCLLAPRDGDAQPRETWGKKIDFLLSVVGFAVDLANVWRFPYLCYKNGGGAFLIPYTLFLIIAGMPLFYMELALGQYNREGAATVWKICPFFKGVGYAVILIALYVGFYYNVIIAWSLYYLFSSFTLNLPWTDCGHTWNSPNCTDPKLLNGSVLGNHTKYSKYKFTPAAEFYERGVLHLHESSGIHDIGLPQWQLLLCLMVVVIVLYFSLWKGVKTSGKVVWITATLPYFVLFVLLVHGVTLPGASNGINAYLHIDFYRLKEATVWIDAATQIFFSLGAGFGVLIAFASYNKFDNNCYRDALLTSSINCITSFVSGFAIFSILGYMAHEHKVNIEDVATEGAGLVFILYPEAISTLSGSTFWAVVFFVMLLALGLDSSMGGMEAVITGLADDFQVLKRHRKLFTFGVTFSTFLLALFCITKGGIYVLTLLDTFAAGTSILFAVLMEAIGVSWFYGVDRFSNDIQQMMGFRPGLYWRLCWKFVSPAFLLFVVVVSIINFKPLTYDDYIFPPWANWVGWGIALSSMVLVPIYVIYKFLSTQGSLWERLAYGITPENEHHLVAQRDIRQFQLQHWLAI
Conditions: not given
Regarding `Cc1cc2nc([C@H]3[C@@H](c4ccc(Cl)cc4)C[C@@H]4CC[C@H]3N4C)[nH]c2cc1C`, the IC50 amounted to 19 nM.
In the case of `COC(=O)[C@H]1[C@@H](c2ccc(Cl)c(C)c2)C[C@@H]2CC[C@H]1N2`, the IC50 stood at 0.9 nM.

The next test deals with T3, Acetylcholine receptor; alpha1/beta1/delta/gamma (Homo sapiens, UniProt P02708+P07510+P11230+Q07001). Put plainly: Antagonist activity against human muscle-type alpha1beta1gammadelta nAChR in TE671/RD cells assessed as inhibition of carbamylcholine induced 86Rb+ efflux. Format: functional, cell-based.
T3 sequence (P02708 whole entry): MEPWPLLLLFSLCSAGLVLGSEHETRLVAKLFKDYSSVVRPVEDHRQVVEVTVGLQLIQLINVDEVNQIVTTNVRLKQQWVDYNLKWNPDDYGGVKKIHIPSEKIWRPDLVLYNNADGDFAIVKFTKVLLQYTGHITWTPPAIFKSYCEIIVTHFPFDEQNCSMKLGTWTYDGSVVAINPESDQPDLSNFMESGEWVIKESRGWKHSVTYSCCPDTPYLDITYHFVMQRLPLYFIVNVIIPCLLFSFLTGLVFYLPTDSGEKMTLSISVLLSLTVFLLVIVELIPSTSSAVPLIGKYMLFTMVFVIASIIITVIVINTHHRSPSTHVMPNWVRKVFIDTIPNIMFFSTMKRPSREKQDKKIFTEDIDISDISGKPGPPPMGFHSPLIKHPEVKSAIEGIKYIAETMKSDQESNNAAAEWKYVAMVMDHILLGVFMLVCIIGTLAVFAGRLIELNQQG
T3 sequence (P07510 whole entry): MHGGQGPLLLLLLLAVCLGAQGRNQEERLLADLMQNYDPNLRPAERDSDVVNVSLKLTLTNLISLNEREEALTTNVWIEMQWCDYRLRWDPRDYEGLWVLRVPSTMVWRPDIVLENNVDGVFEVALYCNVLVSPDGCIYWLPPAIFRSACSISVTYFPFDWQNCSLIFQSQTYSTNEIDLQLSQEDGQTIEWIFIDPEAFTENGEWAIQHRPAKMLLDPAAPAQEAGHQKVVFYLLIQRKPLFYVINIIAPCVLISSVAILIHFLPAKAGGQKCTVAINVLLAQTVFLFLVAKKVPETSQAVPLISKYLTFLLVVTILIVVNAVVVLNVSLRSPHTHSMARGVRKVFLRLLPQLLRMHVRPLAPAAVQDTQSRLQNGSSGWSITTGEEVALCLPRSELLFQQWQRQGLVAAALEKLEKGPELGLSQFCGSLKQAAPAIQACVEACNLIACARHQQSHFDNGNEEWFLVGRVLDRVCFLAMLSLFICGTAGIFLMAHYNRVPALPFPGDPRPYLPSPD
T3 sequence (P11230 whole entry): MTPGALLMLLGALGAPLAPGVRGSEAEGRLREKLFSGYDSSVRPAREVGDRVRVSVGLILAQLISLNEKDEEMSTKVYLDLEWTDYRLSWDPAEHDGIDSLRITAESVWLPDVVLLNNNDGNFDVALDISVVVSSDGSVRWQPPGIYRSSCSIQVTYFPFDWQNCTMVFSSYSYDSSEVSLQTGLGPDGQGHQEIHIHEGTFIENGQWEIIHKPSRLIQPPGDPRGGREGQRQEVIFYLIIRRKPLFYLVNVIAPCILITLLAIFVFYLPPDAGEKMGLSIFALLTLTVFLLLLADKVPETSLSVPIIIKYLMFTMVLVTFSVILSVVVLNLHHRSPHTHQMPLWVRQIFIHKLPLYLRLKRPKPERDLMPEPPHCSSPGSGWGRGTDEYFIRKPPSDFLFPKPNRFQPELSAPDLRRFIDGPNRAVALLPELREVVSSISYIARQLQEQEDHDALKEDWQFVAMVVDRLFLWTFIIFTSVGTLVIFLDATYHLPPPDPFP
T3 sequence (Q07001 whole entry): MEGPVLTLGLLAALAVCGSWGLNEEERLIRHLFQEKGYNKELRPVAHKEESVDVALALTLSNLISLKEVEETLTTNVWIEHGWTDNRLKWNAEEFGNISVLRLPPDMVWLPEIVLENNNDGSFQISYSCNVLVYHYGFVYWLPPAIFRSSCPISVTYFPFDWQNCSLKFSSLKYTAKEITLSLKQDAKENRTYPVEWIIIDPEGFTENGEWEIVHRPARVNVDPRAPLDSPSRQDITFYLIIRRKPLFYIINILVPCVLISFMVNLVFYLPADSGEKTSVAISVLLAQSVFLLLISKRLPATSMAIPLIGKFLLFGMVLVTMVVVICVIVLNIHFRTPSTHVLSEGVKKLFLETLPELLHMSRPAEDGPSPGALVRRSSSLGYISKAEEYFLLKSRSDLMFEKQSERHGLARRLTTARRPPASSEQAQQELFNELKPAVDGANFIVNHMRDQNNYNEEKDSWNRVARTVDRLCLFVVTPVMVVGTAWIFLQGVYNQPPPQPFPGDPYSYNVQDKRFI
Conditions: not given
In a few lines: as §1
As to `Cc1cc2nc([C@H]3[C@@H](c4ccc(Cl)cc4)C[C@@H]4CC[C@H]3N4C)[nH]c2cc1C`, the IC50 amounted to 4.7 µM.
Still for that read-out and setting: as for `COC(=O)[C@H]1[C@@H](c2ccc(Cl)c(C)c2)C[C@@H]2CC[C@H]1N2`, the figure is 11 µM.

The species named for a further test is Homo sapiens. Nature of the test: Selectivity for human NET over human ganglionic alpha3beta4alpha5beta2 nAChR.
Conditions: not given
As to `COC(=O)[C@H]1[C@@H](c2ccc(Cl)c(C)c2)C[C@@H]2CC[C@H]1N2`, the Ratio IC50 turned out to be 3500.

The species named for the next test is Homo sapiens. Nature of the test: Selectivity for human NET over human DAT.
Conditions: not given
Take `COC(=O)[C@H]1[C@@H](c2ccc(Cl)c(C)c2)C[C@@H]2CC[C@H]1N2`: the Ratio IC50 was 2.

For another test, the species on record is Homo sapiens. Put plainly: Selectivity for human ganglionic alpha3beta4alpha5beta2 nAChR over human alpha4beta2 nAChR.
Conditions: not given
For the compound `Cc1cc2nc([C@H]3[C@@H](c4ccc(Cl)cc4)C[C@@H]4CC[C@H]3N4C)[nH]c2cc1C`, the Ratio IC50 is 3.

For another test, the target named is Sodium-dependent serotonin transporter (Homo sapiens, UniProt P31645). Nature of the test: Inhibition of human SERTexpressed in HEK293 cells assessed as inhibition of [3H]5HT reuptake after 10 mins by scintillation counting. Format: cell-based.
Conditions: not given
For `Cc1cc2nc([C@H]3[C@@H](c4ccc(Cl)cc4)C[C@@H]4CC[C@H]3N4C)[nH]c2cc1C`, the IC50 was more than 100000 nM.
Take `COC(=O)[C@H]1[C@@H](c2ccc(Cl)c(C)c2)C[C@@H]2CC[C@H]1N2`: the IC50 was found to be 6.2 nM.

The next test relates to Mus musculus. Put plainly: Antipyretic activity against nicotine-induced hypothermia in ICR mouse assessed as change in rectal temperature dministered subcutaneously 15 mins prior to nicotine challenge and measured after 30 mins of 2.5 mg/kg nicotine challenge. Format: functional, organism-based. Further details: dose 2.5 mg/kg, route subcutaneous.
Conditions: not given
In a few lines: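 Male ICR mice (20–25 g) were pretreated with saline or test drug 15 min before s.c. nicotine at 2.5 mg/kg. Rectal temperature was read by thermistor probe (24 mm insertion) just before and 30 min after nicotine, and the change was taken. Ambient temperature was 21–24 °C. AD50 with confidence limits came from ≥4 doses and ≥8 mice per dose.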
Take `Cc1cc2nc([C@H]3[C@@H](c4ccc(Cl)cc4)C[C@@H]4CC[C@H]3N4C)[nH]c2cc1C`: the IC50 was more than 20 mg/kg.
For the compound `COC(=O)[C@H]1[C@@H](c2ccc(Cl)c(C)c2)C[C@@H]2CC[C@H]1N2`, the IC50 worked out at 0.23 mg/kg.

The next test addresses T2, Neuronal acetylcholine receptor; alpha4/beta4. Put plainly: Antagonist activity against human alpha4beta4 nAChR in SHEP1 cells assessed as inhibition of carbamylcholine induced 86Rb+ efflux. It is filed as functional, cell-based.
Conditions: not given
In a few lines:
as §1
For `Cc1cc2nc([C@H]3[C@@H](c4ccc(Cl)cc4)C[C@@H]4CC[C@H]3N4C)[nH]c2cc1C`, the IC50 was 4.3 µM.
The same measure, in the same setting: as for `COC(=O)[C@H]1[C@@H](c2ccc(Cl)c(C)c2)C[C@@H]2CC[C@H]1N2`, the figure is 12 µM.

Another test relates to Mus musculus. Put plainly: Inhibition of nicotine-induced antinociception activity in ICR mouse assessed as latency to remove tail administered subcutaneously 15 mins prior to nicotine challenge and measured after 5 mins of 2.5 mg/kg nicotine challenge by tail-flick test. It is filed as functional, organism-based. More on the design: dose 2.5 mg/kg, route subcutaneous.
Conditions: not given
In a few lines:
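Radiant heat was aimed at the upper tail, with a 10 s cutoff. Baseline latency was 2–4 s for each mouse. Response was expressed as %MPE. AD50 with confidence limits came from ≥4 doses and ≥8 mice per dose.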
Take `Cc1cc2nc([C@H]3[C@@H](c4ccc(Cl)cc4)C[C@@H]4CC[C@H]3N4C)[nH]c2cc1C`: the IC50 came to 0.11 mg/kg.
Same read-out and setting: as for `COC(=O)[C@H]1[C@@H](c2ccc(Cl)c(C)c2)C[C@@H]2CC[C@H]1N2`, the figure is 0.003 mg/kg.

The species entered for the next test is Homo sapiens. Nature of the test: Selectivity ratio for human DAT over human SERT.
Conditions: not given
Take `Cc1cc2nc([C@H]3[C@@H](c4ccc(Cl)cc4)C[C@@H]4CC[C@H]3N4C)[nH]c2cc1C`: the Ratio IC50 came to 2.

For another test, the system named is Mus musculus. Put plainly: Inhibition of nicotine-induced conditioned place preference in ICR mouse assessed as activity count and time spent in chamberdministered subcutaneously 15 mins prior to 0.5 mg/kg nicotine challenge up to 4 days using photosensors. Format: functional, organism-based. Further details: dose 0.5 mg/kg, route subcutaneous.
Conditions: not given
In a few lines:
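Unbiased three-compartment CPP in male ICR mice. Day 1: 5 min confinement to the middle compartment, then 15 min free access; mice were grouped by equal bias. Days 2–4: vehicle or test drug s.c. 15 min before nicotine (0.5 mg/kg s.c.) in the paired side, with saline on the opposite side, 20 min sessions. Day 5: drug-free test with photosensor recording. AD50 from ≥3 doses, ≥8 mice per dose.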
Consider `Cc1cc2nc([C@H]3[C@@H](c4ccc(Cl)cc4)C[C@@H]4CC[C@H]3N4C)[nH]c2cc1C`, for which the IC50 worked out at 0.45 mg/kg.
The same measure, in the same setting: as for `COC(=O)[C@H]1[C@@H](c2ccc(Cl)c(C)c2)C[C@@H]2CC[C@H]1N2`, the figure is 0.25 mg/kg.

The species entered for another test is Homo sapiens. Nature of the test: Selectivity for human DAT over human ganglionic alpha3beta4alpha5beta2 nAChR.
Conditions: not given
Take `Cc1cc2nc([C@H]3[C@@H](c4ccc(Cl)cc4)C[C@@H]4CC[C@H]3N4C)[nH]c2cc1C`: the Ratio IC50 came out at 78.

The next test deals with Sodium-dependent dopamine transporter (Homo sapiens, UniProt Q01959). Put plainly: Inhibition of human DAT expressed in HEK293 cells assessed as inhibition of [3H]DA reuptake after 10 mins by scintillation counting. It is filed as cell-based.
Chain of Sodium-dependent dopamine transporter (Q01959 whole entry): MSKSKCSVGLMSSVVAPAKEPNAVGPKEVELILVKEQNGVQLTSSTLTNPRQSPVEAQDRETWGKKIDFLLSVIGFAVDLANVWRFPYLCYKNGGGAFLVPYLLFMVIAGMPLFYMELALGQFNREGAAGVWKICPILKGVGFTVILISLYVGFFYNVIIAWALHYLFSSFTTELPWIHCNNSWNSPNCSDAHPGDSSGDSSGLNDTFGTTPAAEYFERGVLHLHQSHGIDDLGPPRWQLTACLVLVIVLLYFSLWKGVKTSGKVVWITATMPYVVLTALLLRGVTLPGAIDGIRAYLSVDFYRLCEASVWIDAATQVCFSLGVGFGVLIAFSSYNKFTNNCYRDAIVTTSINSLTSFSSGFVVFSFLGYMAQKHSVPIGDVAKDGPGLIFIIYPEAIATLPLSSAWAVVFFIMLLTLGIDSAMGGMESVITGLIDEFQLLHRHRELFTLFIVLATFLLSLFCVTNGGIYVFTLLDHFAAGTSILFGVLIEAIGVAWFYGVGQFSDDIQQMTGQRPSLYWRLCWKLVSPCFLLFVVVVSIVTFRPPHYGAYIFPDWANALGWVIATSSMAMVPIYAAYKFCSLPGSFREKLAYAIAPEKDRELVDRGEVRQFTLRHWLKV
Conditions: not given
With `Cc1cc2nc([C@H]3[C@@H](c4ccc(Cl)cc4)C[C@@H]4CC[C@H]3N4C)[nH]c2cc1C`, the IC50 came to 7.3 nM.
Consider `COC(=O)[C@H]1[C@@H](c2ccc(Cl)c(C)c2)C[C@@H]2CC[C@H]1N2`, for which the IC50 is 2.3 nM.

A further test addresses Neuronal acetylcholine receptor; alpha3/beta4 (Homo sapiens) (UniProt P30926+P32297). Nature of the test: Antagonist activity against human ganglionic alpha3beta4 nAChR in SHSY5Y cells assessed as inhibition of carbamylcholine induced 86Rb+ efflux at 10 uM. The note with it: SH-SY5Y. Format: functional, cell-based.
For `Cc1cc2nc([C@H]3[C@@H](c4ccc(Cl)cc4)C[C@@H]4CC[C@H]3N4C)[nH]c2cc1C`, the inhibition entry was “Active”.

A further test deals with T1, Neuronal acetylcholine receptor; alpha4/beta2. Nature of the test: Agonist activity at human alpha4beta2 nAChR in SHEP1 cells assessed as 86Rb+ efflux at 5 nM to 100 uM. It is filed as functional, cell-based.
Conditions: not given
In a few lines:
as §2
Consider `Cc1cc2nc([C@H]3[C@@H](c4ccc(Cl)cc4)C[C@@H]4CC[C@H]3N4C)[nH]c2cc1C`, for which the outcome was inactive.
Still for that read-out and setting: as for `COC(=O)[C@H]1[C@@H](c2ccc(Cl)c(C)c2)C[C@@H]2CC[C@H]1N2`, the entry is “inactive”.

Another test has as its target T3, Acetylcholine receptor; alpha1/beta1/delta/gamma. Put plainly: Agonist activity at human muscle-type alpha1beta1gammadelta nAChR in TE671/RD cells assessed as 86Rb+ efflux at 5 nM to 100 uM. Format: functional, cell-based.
Conditions: not given
In a few lines:
as §2
Turning to `Cc1cc2nc([C@H]3[C@@H](c4ccc(Cl)cc4)C[C@@H]4CC[C@H]3N4C)[nH]c2cc1C`, the outcome was inactive.
The same measure, in the same setting: for `COC(=O)[C@H]1[C@@H](c2ccc(Cl)c(C)c2)C[C@@H]2CC[C@H]1N2` the value was “inactive”.

Another test deals with Mus musculus. Put plainly: Inhibition of nicotine-induced antinociception activity in ICR mouse assessed as paw licking and jumping latency dministered subcutaneously 15 mins prior to nicotine challenge and measured after 5 mins of 2.5 mg/kg nicotine challenge by hot plate test.
Conditions: not given
Format: functional, organism-based. More on the design: dose 2.5 mg/kg, route subcutaneous. In a few lines:
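Hot plate was held at 55 °C with a 40 s cutoff. End-point was paw lick or jump. Control latency was measured twice, ≥10 min apart. Response was calculated as %MPE. Groups of 8–12; AD50 from ≥4 doses.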
As to `Cc1cc2nc([C@H]3[C@@H](c4ccc(Cl)cc4)C[C@@H]4CC[C@H]3N4C)[nH]c2cc1C`, the IC50 amounted to 19 mg/kg.
Same read-out and setting: for `COC(=O)[C@H]1[C@@H](c2ccc(Cl)c(C)c2)C[C@@H]2CC[C@H]1N2` the value was 0.78 mg/kg.
